Experimental data from ChEMBL document CHEMBL3124843, “Synthesis, cytostatic, antimicrobial, and anti-HCV activity of 6-substituted 7-(het)aryl-7-deazapurine ribonucleosides” (J Med Chem, 2014).
Calls of active or inactive are those of the source. No rule for the calls is given here.

What was measured:
[1] = system: K562; assay: Cytostatic activity against paclitaxel-resistant human K562 cells after 72 hrs by MTT assay; assay type: functional, cell-based; details: K562, 72 h
Method in brief: (§1)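 IC50 is the concentration that cuts cell growth by 50%, read by quantitative metabolic MTT staining after a 3-day treatment. The resistant sublines were made by raising the concentration of the cytotoxic drug step by step. CEM-DNR-bulk (daunorubicin-selected) stably overexpresses mrp-1. K562-TAX (paclitaxel-selected) expresses only mdr-1. HCT116p53−/− carries null p53 alleles. BJ and MRC-5 are nonmalignant fibroblasts.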

[2] = system: Pichia kudriavzevii; assay: Antifungal activity against Candida crusei after 48 hrs; assay type: functional, organism-based
[3] = system: MRC5; assay: Cytostatic activity against human MRC5 cells after 72 hrs by MTT assay; assay type: ADME, cell-based; details: MRC5, 72 h; method in brief: as §1
[4] = system: HepG2; assay: Antiproliferative activity against human HepG2 cells after 72 hrs by XTT assay; assay type: functional, cell-based; details: HepG2, 72 h
[5] = system: Escherichia coli; assay: Antibacterial activity against Escherichia coli CCM 3954 after 24 hrs; assay type: functional, organism-based
[6] = Antiproliferative activity against human HeLaS3 cells after 72 hrs by XTT assay; assay type: functional, cell-based; details: HeLa S3, 72 h
Method in brief: (§2)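 Antiproliferative test on HL-60 promyelocytic leukemia and HeLa S3 cervical carcinoma cells growing in liquid suspension.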

[7] = system: BJ; assay: Cytostatic activity against human BJ cells after 72 hrs by MTT assay; assay type: ADME, cell-based; method in brief: as §1
[8] = Cytotoxicity against human HuH7 cells infected with Hepatitis C virus subtype 2a; assay type: cell-based, Huh-7
[9] = system: Pseudomonas aeruginosa; assay: Antibacterial activity against multi-resistant Pseudomonas aeruginosa A/16575 after 24 hrs; assay type: functional, organism-based
[10] = system: K562; assay: Cytostatic activity against human K562 cells after 72 hrs by MTT assay; assay type: functional, cell-based; details: K562, 72 h; method in brief: as §1
[11] = system: Staphylococcus aureus; assay: Antibacterial activity against Staphylococcus aureus CCM 3953 after 24 hrs; assay type: functional, organism-based
[12] = system: HCT-116; assay: Cytostatic activity against p53-deficient human HCT116 cells after 72 hrs by MTT assay; assay type: functional, cell-based; details: HCT-116, 72 h; method in brief: as §1
[13] = system: Candida albicans; assay: Antifungal activity against Candida albicans after 48 hrs; assay type: functional, organism-based
[14] = system: Candida tropicalis; assay: Antifungal activity against Candida tropicalis after 48 hrs; assay type: functional, organism-based
[15] = system: Pseudomonas aeruginosa; assay: Antibacterial activity against Pseudomonas aeruginosa CCM 3955 after 24 hrs; assay type: functional, organism-based
[16] = system: Staphylococcus haemolyticus; assay: Antibacterial activity against methicillin-resistant Staphylococcus haemolyticus A/16568 after 24 hrs; assay type: functional, organism-based
[17] = system: Staphylococcus aureus; assay: Antibacterial activity against methicillin-resistant Staphylococcus aureus MRSA 4591 after 24 hrs; assay type: functional, organism-based
[18] = system: CCRF-CEM; assay: Cytostatic activity against human CCRF-CEM cells after 72 hrs by MTT assay; assay type: functional, cell-based; method in brief: as §1
[19] = system: Candida parapsilosis; assay: Antifungal activity against Candida parapsilosis after 48 hrs; assay type: functional, organism-based
[20] = system: A549; assay: Cytostatic activity against human A549 cells after 72 hrs by MTT assay; assay type: functional, cell-based; details: A549, 72 h; method in brief: as §1
[21] = system: Hepatitis C virus; assay: Antiviral activity against Hepatitis C virus subtype 2a infected in human HuH7 cells; assay type: functional, organism-based, Hepacivirus hominis; details: genotype 2a, Huh-7
[22] = system: Hepatitis C virus; assay: Antiviral activity against Hepatitis C virus subtype 1b infected in human HuH7 cells; assay type: functional, organism-based, Hepacivirus hominis; details: genotype 1b, Huh-7
[23] = Cytostatic activity against human CEM-DNR-bulk cells after 72 hrs by MTT assay; assay type: functional, cell-based; method in brief: as §1
[24] = Cytotoxicity against human HuH7 cells infected with Hepatitis C virus subtype 1b; assay type: cell-based, Huh-7
[25] = system: Escherichia coli; assay: Antibacterial activity against multi-resistant Escherichia coli C/16702 after 24 hrs; assay type: functional, organism-based
[26] = system: HL-60; assay: Antiproliferative activity against human HL60 cells after 72 hrs by XTT assay; assay type: functional, cell-based; details: HL-60, 72 h; method in brief: as §2
[27] = system: Enterococcus faecalis; assay: Antibacterial activity against Enterococcus faecalis CCM 4224 after 24 hrs; assay type: functional, organism-based
[28] = system: HCT-116; assay: Cytostatic activity against human HCT116 cells after 72 hrs by MTT assay; assay type: functional, cell-based; details: HCT-116, 72 h; method in brief: as §1

SMILES | IC50 [1] | Activity [2] | IC50 [3] | IC50 [4] | Activity [5] | IC50 [6] | IC50 [7] | CC50 [8] | Activity [9] | IC50 [10] | Activity [11] | IC50 [12] | Activity [13] | Activity [14] | Activity [15] | Activity [16] | Activity [17] | IC50 [18] | Activity [19] | IC50 [20] | other results
C#Cc1cn([C@@H]2O[C@H](CO)[C@@H](O)[C@H]2O)c2ncnc(SC)c12 | 0.07 µM | inactive | > 100 µM | > 15 µM | inactive | 0.11 µM | 68.6 µM | > 44 µM | inactive | 0.03 µM | inactive | 0.09 µM | inactive | inactive | inactive | inactive | inactive | > 20 µM | inactive | 0.14 µM | EC50 [21]: > 44 µM; EC50 [22]: 0.21 µM; IC50 [23]: 0.11 µM; CC50 [24]: > 44 µM; Activity [25]: inactive; IC50 [26]: 0.05 µM; Activity [27]: inactive; IC50 [28]: 0.03 µM
Cc1ncnc2c1c(Br)cn2[C@@H]1O[C@H](CO)[C@@H](O)[C@H]1O | 15.8 µM | inactive | 24.4 µM | 5.55 µM | inactive | 13.8 µM | > 100 µM | 28.2 µM | inactive | > 20 µM | inactive | 19.6 µM | inactive | inactive | inactive | inactive | inactive | 15 µM | inactive | > 20 µM | EC50 [21]: 20.7 µM; EC50 [22]: 12 µM; IC50 [23]: > 20 µM; CC50 [24]: 35.6 µM; Activity [25]: inactive; IC50 [26]: 7.24 µM; Activity [27]: inactive; IC50 [28]: 15.7 µM
CNc1ncnc2c1c(-c1cc3ccccc3o1)cn2[C@@H]1O[C@H](CO)[C@@H](O)[C@H]1O | > 20 µM | inactive | 75.3 µM | > 20 µM | inactive | > 20 µM | 75.6 µM | > 44 µM | inactive | > 20 µM | inactive | > 20 µM | inactive | inactive | inactive | inactive | inactive | > 20 µM | inactive | > 20 µM | EC50 [21]: 13.6 µM; EC50 [22]: 2.05 µM; IC50 [23]: > 20 µM; CC50 [24]: > 44 µM; Activity [25]: inactive; IC50 [26]: 8.95 µM; Activity [27]: inactive; IC50 [28]: > 20 µM
CN(C)c1ncnc2c1c(-c1cccs1)cn2[C@@H]1O[C@H](CO)[C@@H](O)[C@H]1O | > 20 µM | inactive | > 100 µM | > 20 µM | inactive | > 20 µM | > 100 µM | > 44 µM | inactive | > 20 µM | inactive | > 20 µM | inactive | inactive | inactive | inactive | inactive | > 20 µM | inactive | > 20 µM | EC50 [21]: > 44 µM; EC50 [22]: 16.8 µM; IC50 [23]: > 20 µM; CC50 [24]: > 44 µM; Activity [25]: inactive; IC50 [26]: 11.8 µM; Activity [27]: inactive; IC50 [28]: > 20 µM
Cc1ncnc2c1c(-c1ccoc1)cn2[C@@H]1O[C@H](CO)[C@@H](O)[C@H]1O | > 20 µM | inactive | 98.3 µM | 5.32 µM | inactive | > 20 µM | 89.2 µM | > 44 µM | inactive | > 20 µM | inactive | > 20 µM | inactive | inactive | inactive | inactive | inactive | > 20 µM | inactive | > 20 µM | EC50 [21]: > 44 µM; EC50 [22]: 4.43 µM; IC50 [23]: > 20 µM; CC50 [24]: > 44 µM; Activity [25]: inactive; IC50 [26]: > 15 µM; Activity [27]: inactive; IC50 [28]: > 20 µM
CSc1ncnc2c1ccn2[C@@H]1O[C@H](CO)[C@@H](O)[C@H]1O | 0.1 µM | inactive | > 100 µM | > 20 µM | inactive | 11.9 µM | > 100 µM | > 44 µM | inactive | > 20 µM | inactive | > 20 µM | inactive | inactive | inactive | inactive | inactive | > 20 µM | inactive | > 20 µM | EC50 [21]: > 44 µM; EC50 [22]: 29.9 µM; IC50 [23]: 3.61 µM; CC50 [24]: > 44 µM; Activity [25]: inactive; IC50 [26]: 7.19 µM; Activity [27]: inactive; IC50 [28]: > 20 µM
Cc1nc(N)c2c(-c3ccoc3)cn([C@@H]3O[C@H](CO)[C@@H](O)[C@H]3O)c2n1 | > 20 µM | inactive | > 100 µM | > 20 µM | inactive | > 20 µM | > 100 µM | > 44 µM | inactive | > 20 µM | inactive | > 20 µM | inactive | inactive | inactive | inactive | inactive | > 100 µM | inactive | > 20 µM | EC50 [21]: > 44 µM; EC50 [22]: > 44 µM; IC50 [23]: > 20 µM; CC50 [24]: > 44 µM; Activity [25]: inactive; IC50 [26]: > 20 µM; Activity [27]: inactive; IC50 [28]: > 20 µM
Cc1nc(N)c2c(-c3ccccc3)cn([C@@H]3O[C@H](CO)[C@@H](O)[C@H]3O)c2n1 | > 20 µM | inactive | > 100 µM | > 20 µM | inactive | > 20 µM | > 100 µM | > 44 µM | inactive | > 20 µM | inactive | > 20 µM | inactive | inactive | inactive | inactive | inactive | > 20 µM | inactive | > 20 µM | EC50 [21]: > 44 µM; EC50 [22]: > 44 µM; IC50 [23]: > 20 µM; CC50 [24]: > 44 µM; Activity [25]: inactive; IC50 [26]: > 20 µM; Activity [27]: inactive; IC50 [28]: > 100 µM
Cc1ncnc2c1c(-c1cccs1)cn2[C@@H]1O[C@H](CO)[C@@H](O)[C@H]1O | > 20 µM | inactive | > 100 µM | > 15 µM | inactive | > 15 µM | > 100 µM | > 44 µM | inactive | > 20 µM | inactive | > 20 µM | inactive | inactive | inactive | inactive | inactive | > 20 µM | inactive | > 20 µM | EC50 [21]: > 44 µM; EC50 [22]: 6.67 µM; IC50 [23]: > 20 µM; CC50 [24]: > 44 µM; Activity [25]: inactive; IC50 [26]: 5.73 µM; Activity [27]: inactive; IC50 [28]: > 20 µM
